{"data": "Assay results gathered from unrelated publications", "target": "Bone morphogenetic protein receptor type-2 (BMPR2, Homo sapiens, UniProt Q13873)", "One construct used (Q13873 27-1038)": "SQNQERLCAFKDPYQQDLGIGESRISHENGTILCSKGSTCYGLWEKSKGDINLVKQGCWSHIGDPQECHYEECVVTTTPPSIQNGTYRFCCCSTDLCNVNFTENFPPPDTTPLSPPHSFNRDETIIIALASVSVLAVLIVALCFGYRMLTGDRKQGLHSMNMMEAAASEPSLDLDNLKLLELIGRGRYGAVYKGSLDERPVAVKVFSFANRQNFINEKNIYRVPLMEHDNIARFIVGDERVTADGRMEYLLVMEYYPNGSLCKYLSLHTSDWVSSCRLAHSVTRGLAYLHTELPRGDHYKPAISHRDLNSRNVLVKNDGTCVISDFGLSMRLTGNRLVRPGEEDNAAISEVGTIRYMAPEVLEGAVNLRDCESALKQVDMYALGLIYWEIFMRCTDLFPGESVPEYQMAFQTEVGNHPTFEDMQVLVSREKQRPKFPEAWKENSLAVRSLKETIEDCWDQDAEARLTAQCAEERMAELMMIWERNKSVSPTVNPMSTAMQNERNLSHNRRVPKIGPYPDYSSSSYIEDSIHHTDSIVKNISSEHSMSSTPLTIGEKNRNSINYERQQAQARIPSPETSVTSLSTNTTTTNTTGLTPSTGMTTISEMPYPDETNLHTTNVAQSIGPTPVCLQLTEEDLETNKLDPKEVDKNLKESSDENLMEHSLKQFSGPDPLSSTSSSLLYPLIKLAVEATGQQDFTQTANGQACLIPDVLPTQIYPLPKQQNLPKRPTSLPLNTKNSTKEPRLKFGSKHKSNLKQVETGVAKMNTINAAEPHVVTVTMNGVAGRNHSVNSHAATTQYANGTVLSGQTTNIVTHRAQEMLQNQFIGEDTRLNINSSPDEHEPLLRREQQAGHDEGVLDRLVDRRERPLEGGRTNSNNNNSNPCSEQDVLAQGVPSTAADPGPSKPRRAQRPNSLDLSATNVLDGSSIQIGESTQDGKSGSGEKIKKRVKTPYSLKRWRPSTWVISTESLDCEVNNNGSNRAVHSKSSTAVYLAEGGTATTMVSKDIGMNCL", "note": "Protocols differ between the studies behind these lines."}
{"Structure (SMILES)": "CC#CC(=O)N1CCC[C@H]1c1nc(-c2ccc(C(=O)Nc3ccccn3)cc2)c2c(N)nccn12", "assay": "enzyme activity, inhibitor", "conditions": "1 µM", "quantity": "inhibition", "value": "0%"}
{"Structure (SMILES)": "C1=C/COCc2cc(ccc2OCCN2CCCC2)Nc2nccc(n2)-c2cccc(c2)COC/1", "assay": "binding", "conditions": "0.1 µM", "quantity": "remaining binding", "value": "80%"}
{"Structure (SMILES)": "CCCCC(=O)Nc1ccc(-c2ccc3ncn(CCC)c(=O)c3c2)cn1", "assay": "binding, competition with immobilised ligand", "conditions": "0.5 µM", "quantity": "remaining binding", "value": "100%"}
{"Structure (SMILES)": "Cc1ccc(NC(=O)c2ccnc(C(F)(F)F)c2)cc1-c1cc(OCCO)nc(N2CCOCC2)c1", "assay": "binding", "conditions": "1 µM", "quantity": "remaining binding", "value": "100%"}
{"Structure (SMILES)": "C=CC(=O)N1CCC[C@@H](n2nc(-c3ccc(Oc4ccccc4)cc3)c3c(N)ncnc32)C1", "assay": "enzyme activity, inhibitor", "conditions": "1 µM", "quantity": "inhibition", "value": "19%"}
{"Structure (SMILES)": "N#Cc1ccc(NC(=O)Nc2ccccc2)cc1", "assay": "cell-free assay, competition with immobilised ligand", "conditions": "25 µM", "quantity": "remaining binding", "value": "95%"}
{"Structure (SMILES)": "COc1ccc2oc(-c3ccc4nc(N)oc4c3)c/c(=N\\c3ccccc3NC(=O)CCN)c2c1", "assay": "binding", "conditions": "1 µM", "quantity": "remaining binding", "value": "104%"}
{"Structure (SMILES)": "C[C@H]1CC[C@H](n2c3cnccc3c3cnc(Nc4ccc5c(n4)CCN(C(=O)CO)C5)nc32)CC1", "assay": "binding", "conditions": "1 µM", "quantity": "remaining binding", "value": "100%"}
